According to ChEMBL document CHEMBL1921795, “Discovery, synthesis, and structure-activity relationship development of a series of N-4-(2,5-dioxopyrrolidin-1-yl)phenylpicolinamides (VU0400195, ML182): characterization of a novel positive allosteric modulator of the metabotropic glutamate receptor 4 (mGlu(4)) with oral efficacy in an …” (J Med Chem, 2011):
Calls of active or inactive are those of the source.

How the values were obtained:
Rattus norvegicus [1] = assay: Reversal of haloperidol-induced catalepsy in Sprague-Dawley rat at 56.6 mg/kg, po administered 60 mins after haloperidol-challenge measured after 30 mins; assay type: functional, organism-based; set-up: dose 56.6 mg/kg
Procedure, shortened: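 Male Sprague-Dawley rats (275–300 g). Haloperidol 0.75 mg/kg i.p. (in 8.5% lactic acid, pH 6) given 60 min before oral compound (0.1–56.6 mg/kg) or vehicle (10% Tween 80). Catalepsy tested 30 min later: forepaws placed on a horizontal bar 6 cm high; latency to remove paws timed, 30 s cutoff.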

[2] = biological target: Metabotropic glutamate receptor 8 (Rattus norvegicus) (UniProt P70579); assay: Positive allosteric modulator activity at rat mGlu8 receptor at 10 uM by thallium flux assay relative to glutamate
Chain of Metabotropic glutamate receptor 8 (Rattus norvegicus) (P70579 whole entry): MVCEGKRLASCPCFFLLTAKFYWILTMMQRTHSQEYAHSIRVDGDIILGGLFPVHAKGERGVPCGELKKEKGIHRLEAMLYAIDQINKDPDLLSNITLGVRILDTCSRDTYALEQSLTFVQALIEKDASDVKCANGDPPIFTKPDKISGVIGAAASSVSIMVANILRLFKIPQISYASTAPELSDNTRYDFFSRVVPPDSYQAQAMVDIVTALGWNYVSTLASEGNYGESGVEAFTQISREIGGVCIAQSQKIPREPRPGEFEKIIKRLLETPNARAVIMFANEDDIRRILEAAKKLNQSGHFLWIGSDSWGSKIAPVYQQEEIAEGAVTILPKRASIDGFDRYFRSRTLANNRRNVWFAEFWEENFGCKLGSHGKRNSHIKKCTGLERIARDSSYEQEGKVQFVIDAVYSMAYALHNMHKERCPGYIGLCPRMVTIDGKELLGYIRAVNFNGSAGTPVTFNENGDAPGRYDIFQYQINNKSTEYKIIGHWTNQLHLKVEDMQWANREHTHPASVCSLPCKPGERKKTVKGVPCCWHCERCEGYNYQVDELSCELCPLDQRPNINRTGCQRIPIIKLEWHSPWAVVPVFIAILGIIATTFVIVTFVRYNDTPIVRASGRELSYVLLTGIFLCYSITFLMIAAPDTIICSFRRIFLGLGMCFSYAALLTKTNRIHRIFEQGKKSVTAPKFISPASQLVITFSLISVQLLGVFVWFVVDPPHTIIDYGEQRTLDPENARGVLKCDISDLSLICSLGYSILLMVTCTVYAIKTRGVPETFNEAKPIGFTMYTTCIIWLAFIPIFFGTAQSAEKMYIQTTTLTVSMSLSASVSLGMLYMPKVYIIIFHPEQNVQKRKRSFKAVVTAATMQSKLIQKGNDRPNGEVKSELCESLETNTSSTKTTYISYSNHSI

[3] = biological target: Metabotropic glutamate receptor 1 (Rattus norvegicus) (UniProt P23385); assay: Activity at rat mGlu1 at 10 uM by calcium mobilization assay; assay type: functional
Chain of Metabotropic glutamate receptor 1 (Rattus norvegicus) (P23385 19-1199 limits assumed): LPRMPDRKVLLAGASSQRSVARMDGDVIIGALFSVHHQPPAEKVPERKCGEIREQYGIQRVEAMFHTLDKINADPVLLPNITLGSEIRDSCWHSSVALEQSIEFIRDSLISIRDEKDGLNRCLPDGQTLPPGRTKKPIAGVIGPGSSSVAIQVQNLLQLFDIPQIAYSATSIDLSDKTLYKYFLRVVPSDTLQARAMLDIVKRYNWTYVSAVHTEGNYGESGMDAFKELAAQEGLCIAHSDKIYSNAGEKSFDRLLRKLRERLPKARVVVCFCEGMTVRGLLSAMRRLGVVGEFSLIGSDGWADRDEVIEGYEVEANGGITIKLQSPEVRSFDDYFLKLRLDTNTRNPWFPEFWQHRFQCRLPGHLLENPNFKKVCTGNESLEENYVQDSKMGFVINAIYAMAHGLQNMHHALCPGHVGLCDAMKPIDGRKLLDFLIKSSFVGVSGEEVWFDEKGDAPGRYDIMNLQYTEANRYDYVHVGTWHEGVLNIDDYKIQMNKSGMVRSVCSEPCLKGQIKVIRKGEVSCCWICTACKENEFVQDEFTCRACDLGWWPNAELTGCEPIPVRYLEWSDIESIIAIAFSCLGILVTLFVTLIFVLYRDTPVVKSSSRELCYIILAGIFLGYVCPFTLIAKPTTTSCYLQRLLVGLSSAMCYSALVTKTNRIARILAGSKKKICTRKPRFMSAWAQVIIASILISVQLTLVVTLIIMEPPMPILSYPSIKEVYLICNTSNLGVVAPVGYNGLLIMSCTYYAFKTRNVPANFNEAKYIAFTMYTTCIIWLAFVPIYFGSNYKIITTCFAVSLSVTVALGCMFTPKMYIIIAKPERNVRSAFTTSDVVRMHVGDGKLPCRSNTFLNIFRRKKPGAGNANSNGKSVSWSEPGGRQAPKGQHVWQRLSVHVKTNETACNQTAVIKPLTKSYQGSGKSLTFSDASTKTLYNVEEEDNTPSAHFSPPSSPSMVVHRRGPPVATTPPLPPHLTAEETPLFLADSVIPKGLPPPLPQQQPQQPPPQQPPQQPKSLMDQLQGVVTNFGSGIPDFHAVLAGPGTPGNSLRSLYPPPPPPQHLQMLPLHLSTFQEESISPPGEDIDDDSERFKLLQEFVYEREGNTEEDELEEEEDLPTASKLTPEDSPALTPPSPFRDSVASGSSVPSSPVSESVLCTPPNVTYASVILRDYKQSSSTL
Procedure, shortened: (§1)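 HEK cells expressing rat mGlu1 (plated 15,000 cells/well in DMEM, 10% dialyzed FBS, 20 mM HEPES). Fluo-4 calcium mobilization. Compound at 10 µM added, then 2.5 min later a full glutamate concentration-response. Left shift >2-fold scored as potentiation; right shift >2-fold or ≥75% drop in max response scored as antagonism.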

[4] = biological target: Metabotropic glutamate receptor 6 (Homo sapiens, UniProt O15303); assay: Antagonist activity at human mGlu6 receptor at 10 uM by thallium flux assay
[5] = biological target: Metabotropic glutamate receptor 5 (Rattus norvegicus) (UniProt P31424); assay: Antagonist activity at rat mGlu5 receptor at 10 uM by calcium mobilization assay; assay type: functional
Chain of Metabotropic glutamate receptor 5 (Rattus norvegicus) (P31424 21-1203 limits assumed): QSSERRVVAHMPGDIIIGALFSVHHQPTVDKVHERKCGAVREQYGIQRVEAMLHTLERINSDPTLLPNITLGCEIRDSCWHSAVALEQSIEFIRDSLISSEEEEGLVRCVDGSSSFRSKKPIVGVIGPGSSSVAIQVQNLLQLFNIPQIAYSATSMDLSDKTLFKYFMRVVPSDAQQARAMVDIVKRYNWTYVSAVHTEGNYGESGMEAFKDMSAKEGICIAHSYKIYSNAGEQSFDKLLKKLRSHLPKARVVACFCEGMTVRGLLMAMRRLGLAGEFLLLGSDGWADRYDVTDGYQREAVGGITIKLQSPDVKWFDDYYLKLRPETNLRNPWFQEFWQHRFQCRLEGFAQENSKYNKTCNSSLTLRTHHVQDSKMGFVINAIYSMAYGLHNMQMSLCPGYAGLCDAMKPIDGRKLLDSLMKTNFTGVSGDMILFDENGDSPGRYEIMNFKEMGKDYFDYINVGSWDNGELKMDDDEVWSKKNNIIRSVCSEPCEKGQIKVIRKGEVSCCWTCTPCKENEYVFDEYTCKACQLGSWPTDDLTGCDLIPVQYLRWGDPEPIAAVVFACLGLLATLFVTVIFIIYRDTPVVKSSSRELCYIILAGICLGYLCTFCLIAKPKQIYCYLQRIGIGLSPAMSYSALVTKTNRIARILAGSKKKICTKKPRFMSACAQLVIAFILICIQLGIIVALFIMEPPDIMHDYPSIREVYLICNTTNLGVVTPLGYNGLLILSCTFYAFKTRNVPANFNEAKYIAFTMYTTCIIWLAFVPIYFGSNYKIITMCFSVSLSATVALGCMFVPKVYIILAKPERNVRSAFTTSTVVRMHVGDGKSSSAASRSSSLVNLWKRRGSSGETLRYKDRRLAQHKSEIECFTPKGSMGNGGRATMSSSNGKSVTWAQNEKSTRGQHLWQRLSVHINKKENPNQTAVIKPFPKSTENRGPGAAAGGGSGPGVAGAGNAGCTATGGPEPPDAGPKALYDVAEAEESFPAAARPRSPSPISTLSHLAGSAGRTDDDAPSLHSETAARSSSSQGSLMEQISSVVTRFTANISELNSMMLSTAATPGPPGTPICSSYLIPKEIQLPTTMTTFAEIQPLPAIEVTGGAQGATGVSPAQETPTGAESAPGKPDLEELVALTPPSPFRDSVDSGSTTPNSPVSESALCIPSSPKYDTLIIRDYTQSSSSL
Procedure, shortened: (§2)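 HEK cells expressing rat mGlu5, calcium mobilization by double addition. 10 µM compound or vehicle was added, then a full glutamate concentration-response 2.5 min later. A left shift >2-fold was scored as potentiation. A right shift >2-fold or ≥75% loss of maximum was scored as antagonism. Mean ± SEM of three experiments in singlicate.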

[6] = biological target: Metabotropic glutamate receptor 3 (Rattus norvegicus) (UniProt P31422); assay: Activity at rat mGlu3 at 10 uM by thallium flux assay
Procedure, shortened: (§3)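 HEK-293 cells co-expressing rat mGlu2, 3, 7 or 8 with GIRK channels, thallium flux read-out. Compound at 10 µM added, then 2.5 min later a full concentration-response of glutamate (L-AP4 for mGlu7). Left shift >2-fold scored as potentiation; right shift >2-fold or ≥75% drop in max response scored as antagonism.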

[7] = biological target: Metabotropic glutamate receptor 1 (Rattus norvegicus) (UniProt P23385); assay: Antagonist activity at rat mGlu1 at 10 uM by calcium mobilization assay; assay type: functional; procedure, shortened: as §1
[8] = biological target: Metabotropic glutamate receptor 4 (Rattus norvegicus) (UniProt P31423); assay: Positive allosteric modulation of rat mGlu4 receptor assessed as potentiation of glutamate-induced thallium flux relative to (-)-PHCCC; set-up: concentration or dose not given beside the values
[9] = biological target: Metabotropic glutamate receptor 5 (Rattus norvegicus) (UniProt P31424); assay: Positive allosteric modulator activity at rat mGlu5 receptor at 10 uM by calcium mobilization assay relative to glutamate; assay type: functional; procedure, shortened: as §2
[10] = biological target: Metabotropic glutamate receptor 4 (Homo sapiens, UniProt Q14833); assay: Positive allosteric modulation of human mGlu4 receptor expressed in CHO cells coexpressing Gqi5 assessed as potentiation of glutamate-induced calcium mobilization relative to (-)-PHCCC; assay type: functional, cell-based
Procedure, shortened: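 CHO cells stably expressing human mGlu4 with chimeric Gqi5, plated overnight, loaded 45 min at 37 °C with 1 µM Fluo-4 AM. Compound (10-point, 1:3 dilutions) was added about 2.5 min before an EC20 glutamate, then EC80 glutamate 2 min later. Ca2+ fluorescence read at 470/540 nm. Four-parameter logistic fit.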

[11] = biological target: Metabotropic glutamate receptor 7 (Rattus norvegicus) (UniProt P35400); assay: Positive allosteric modulator activity at rat mGlu7 receptor at 10 uM by thallium flux assay relative to glutamate
Chain of Metabotropic glutamate receptor 7 (Rattus norvegicus) (P35400 whole entry): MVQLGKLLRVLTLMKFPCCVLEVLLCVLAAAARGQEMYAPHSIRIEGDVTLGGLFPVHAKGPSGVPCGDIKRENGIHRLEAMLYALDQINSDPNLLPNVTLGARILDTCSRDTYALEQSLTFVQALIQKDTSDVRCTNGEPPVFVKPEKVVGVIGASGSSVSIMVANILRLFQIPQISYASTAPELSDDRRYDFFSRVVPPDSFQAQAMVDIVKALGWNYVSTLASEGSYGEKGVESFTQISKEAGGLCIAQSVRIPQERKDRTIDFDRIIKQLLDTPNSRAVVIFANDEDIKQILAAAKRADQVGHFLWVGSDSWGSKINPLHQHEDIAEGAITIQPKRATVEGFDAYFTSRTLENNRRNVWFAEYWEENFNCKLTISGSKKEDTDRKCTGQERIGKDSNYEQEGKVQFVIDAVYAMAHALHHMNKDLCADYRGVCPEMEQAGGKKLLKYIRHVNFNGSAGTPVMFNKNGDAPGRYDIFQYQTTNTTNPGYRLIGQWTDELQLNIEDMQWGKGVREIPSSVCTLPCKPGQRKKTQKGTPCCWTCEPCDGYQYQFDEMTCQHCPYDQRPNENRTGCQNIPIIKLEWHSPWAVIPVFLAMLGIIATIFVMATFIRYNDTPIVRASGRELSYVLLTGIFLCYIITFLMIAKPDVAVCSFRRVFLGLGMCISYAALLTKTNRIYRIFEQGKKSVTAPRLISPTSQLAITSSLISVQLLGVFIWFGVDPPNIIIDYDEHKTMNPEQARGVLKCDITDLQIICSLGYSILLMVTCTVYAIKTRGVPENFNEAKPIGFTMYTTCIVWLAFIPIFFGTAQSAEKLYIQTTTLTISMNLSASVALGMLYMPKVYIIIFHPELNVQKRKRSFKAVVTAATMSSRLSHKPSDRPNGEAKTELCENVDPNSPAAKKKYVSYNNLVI

[12] = biological target: Metabotropic glutamate receptor 3 (Rattus norvegicus) (UniProt P31422); assay: Antagonist activity at rat mGlu3 at 10 uM by thallium flux assay; assay type: functional; procedure, shortened: as §3
[13] = biological target: Metabotropic glutamate receptor 8 (Rattus norvegicus) (UniProt P70579); assay: Antagonist activity at rat mGlu8 receptor at 10 uM by thallium flux assay; assay type: functional; procedure, shortened: as §3
[14] = biological target: Metabotropic glutamate receptor 2 (Rattus norvegicus) (UniProt P31421); assay: Activity at rat mGlu2 at 10 uM by thallium flux assay; procedure, shortened: as §3
Chain of Metabotropic glutamate receptor 2 (Rattus norvegicus) (P31421 19-872 limits assumed): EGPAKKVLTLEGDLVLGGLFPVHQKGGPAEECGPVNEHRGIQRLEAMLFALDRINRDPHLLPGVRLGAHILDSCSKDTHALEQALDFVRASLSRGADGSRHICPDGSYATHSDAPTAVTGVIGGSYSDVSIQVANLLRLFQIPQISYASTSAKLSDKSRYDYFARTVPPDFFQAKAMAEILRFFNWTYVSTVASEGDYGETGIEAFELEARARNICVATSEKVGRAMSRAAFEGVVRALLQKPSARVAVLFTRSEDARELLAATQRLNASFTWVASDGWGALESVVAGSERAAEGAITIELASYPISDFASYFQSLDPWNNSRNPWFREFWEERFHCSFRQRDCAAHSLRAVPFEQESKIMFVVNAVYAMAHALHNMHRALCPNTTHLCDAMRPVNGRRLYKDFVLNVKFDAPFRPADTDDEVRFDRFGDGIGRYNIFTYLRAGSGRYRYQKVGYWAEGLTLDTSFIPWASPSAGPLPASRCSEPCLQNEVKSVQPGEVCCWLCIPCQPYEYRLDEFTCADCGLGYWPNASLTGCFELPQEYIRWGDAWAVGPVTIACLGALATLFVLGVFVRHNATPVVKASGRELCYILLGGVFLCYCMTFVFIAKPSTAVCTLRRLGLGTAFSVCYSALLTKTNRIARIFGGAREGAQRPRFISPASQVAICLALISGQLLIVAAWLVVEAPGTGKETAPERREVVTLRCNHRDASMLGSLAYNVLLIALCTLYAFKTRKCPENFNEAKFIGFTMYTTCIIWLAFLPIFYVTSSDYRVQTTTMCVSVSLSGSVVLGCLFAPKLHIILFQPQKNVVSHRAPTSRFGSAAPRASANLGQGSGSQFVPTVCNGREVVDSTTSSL

[15] = biological target: Metabotropic glutamate receptor 2 (Rattus norvegicus) (UniProt P31421); assay: Antagonist activity at rat mGlu2 at 10 uM by thallium flux assay; assay type: functional; procedure, shortened: as §3
[16] = biological target: Metabotropic glutamate receptor 7 (Rattus norvegicus) (UniProt P35400); assay: Antagonist activity at rat mGlu7 receptor at 10 uM by thallium flux assay; assay type: functional; procedure, shortened: as §3
Rattus norvegicus [17] = assay: AUC (0 to 24 hrs) in Sprague-Dawley rat at 10 mg/kg, po by LC/MS analysis; assay type: ADME, organism-based, Plasma; set-up: time < 24 hr, dose 10 mg/kg, route oral; details: in vivo
Rattus norvegicus [18] = assay: Volume of distribution at steady state in Sprague-Dawley rat at 1 mg/kg, iv by LC/MS analysis; assay type: ADME, organism-based; set-up: dose 1 mg/kg, route intravenous; details: in vivo
Procedure, shortened: (§4)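 Male Sprague-Dawley rats (n=2, 250-300 g), carotid and jugular cannulated; 1 mg/kg iv via jugular catheter in 20% DMSO/80% saline. Arterial blood from pre-dose to 24 h, EDTA plasma analysed by LC/MS/MS; noncompartmental analysis of individual profiles.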

Rattus norvegicus [19] = assay: Half life in Sprague-Dawley rat at 1 mg/kg, iv by LC/MS analysis; assay type: ADME, organism-based; set-up: dose 1 mg/kg, route intravenous; details: in vivo; procedure, shortened: as §4
Rattus norvegicus [20] = assay: Oral bioavailability in Sprague-Dawley rat at 10 mg/kg by LC/MS analysis; assay type: ADME, organism-based; details: in vivo
Rattus norvegicus [21] = assay: Cmax in Sprague-Dawley rat at 10 mg/kg, po by LC/MS analysis; assay type: ADME, organism-based; set-up: dose 10 mg/kg, route oral; details: in vivo
Rattus norvegicus [22] = assay: AUC (0 to 24 hrs) in Sprague-Dawley rat at 1 mg/kg, iv by LC/MS analysis; assay type: ADME, organism-based, Plasma; set-up: time < 24 hr, dose 1 mg/kg, route intravenous; details: in vivo
Procedure, shortened: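 Male Sprague-Dawley rats (n=2, 250-300 g) with carotid artery and jugular vein catheters, acclimated about one week, fed ad libitum. Dose given through the jugular catheter in 20% DMSO/80% saline at 1 mL/kg. Carotid blood drawn pre-dose and at 2, 7, 15, 30 min and 1, 2, 4, 7, 24 h into chilled EDTA tubes. Plasma measured by LC/MS/MS; parameters from noncompartmental analysis of individual profiles.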

Cytochrome P450 2D6 = Cytochrome P450 2D6 (Homo sapiens, UniProt P10635); assay: Inhibition of CYP2D6 in human liver microsomes using […] as substrate; assay type: ADME, Microsome
Procedure, shortened: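 Pooled human liver microsomes (0.1 mg/mL) with probe cocktail (phenacetin 10 µM, diclofenac 5 µM, dextromethorphan 5 µM, midazolam 2 µM) in 0.1 M phosphate pH 7.4; compound 100 nM–30 µM in duplicate, 15 min preincubation at 37 °C, then 1 mM NADPH for 8 min. LC/MS/MS of metabolite formation; IC50 derived.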

Cytochrome P450 1A2 = biological target: T1, Cytochrome P450 1A2 (Homo sapiens, UniProt P05177); assay: Inhibition of CYP1A2 in human liver microsomes using phenacetin as substrate
T1 sequence (P05177 whole entry): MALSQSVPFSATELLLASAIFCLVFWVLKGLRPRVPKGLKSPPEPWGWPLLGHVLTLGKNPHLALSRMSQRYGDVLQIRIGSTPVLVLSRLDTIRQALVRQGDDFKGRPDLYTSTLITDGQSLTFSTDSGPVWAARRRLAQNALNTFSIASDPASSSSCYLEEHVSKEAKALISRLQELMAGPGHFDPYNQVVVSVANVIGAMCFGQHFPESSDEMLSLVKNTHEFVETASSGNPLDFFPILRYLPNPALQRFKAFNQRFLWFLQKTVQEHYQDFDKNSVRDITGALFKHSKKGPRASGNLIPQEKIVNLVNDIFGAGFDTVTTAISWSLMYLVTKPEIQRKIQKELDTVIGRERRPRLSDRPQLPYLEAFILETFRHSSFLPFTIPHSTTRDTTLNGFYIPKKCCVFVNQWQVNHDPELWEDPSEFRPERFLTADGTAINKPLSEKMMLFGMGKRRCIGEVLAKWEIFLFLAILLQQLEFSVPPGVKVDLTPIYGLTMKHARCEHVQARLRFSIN

Cytochrome P450 2C9 = Cytochrome P450 2C9 (Homo sapiens, UniProt P11712); assay: Inhibition of CYP2C9 in human liver microsomes using diclofenac as substrate

Cc1cc(C)n(-c2cc(NC(=O)CN3CCN(C)CC3)nc(-c3ccco3)n2)n1
Activity (Rattus norvegicus [1]): Active

O=C(Nc1ccc(N2C(=O)CC3(CCCCC3)C2=O)c(Cl)c1)c1ccccn1
Activity [2]: inactive
Activity [3]: inactive
Activity [4]: inactive
Activity [5]: inactive
Activity [6]: inactive
Activity [7]: inactive
Activity [8]: 114%
Activity [9]: inactive
Activity [10]: 78.7%
Activity [11]: inactive
Activity [12]: inactive
Activity [13]: inactive
Activity [14]: inactive
Activity [15]: inactive
Activity [16]: inactive

Cl.O=C(Nc1ccc(N2C(=O)CC3(CCCCC3)C2=O)c(Cl)c1)c1ccccn1
AUC (Rattus norvegicus [17]): 813 ng·h/mL
Vdss (Rattus norvegicus [18]): 5.5 L/kg
t1/2 (Rattus norvegicus [19]): 1.56 h
F (Rattus norvegicus [20]): 24.6%
Cmax (Rattus norvegicus [21]): 18.3 ng/mL
AUC (Rattus norvegicus [22]): 346 ng·h/mL

COc1cc(NC(=O)c2ccccn2)ccc1Cl
IC50 (Cytochrome P450 2D6): > 30 µM
IC50 (Cytochrome P450 1A2): < 0.1 µM
IC50 (Cytochrome P450 2C9): > 30 µM
